Assay outcomes from PubChem.
An excerpt weighted towards active compounds, which were near 2.7% of everything screened.
Yeast growth inh – chemicals that inhibit yeast BB579 growth in restrictive medium (lifespan-shortening candidates); S. cerevisiae BB579 growth, OD615, 48 h; inhibition, % at 10 µM; 140,000 compounds, 0.51% hits; AID 804;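 active = inhibition above a set limit, 3 SD over the mean compound inhibition, cut at about 44% in these data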
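controls = amphotericin B 10 µg/mL, positive | assay system = DeaD yeast strain BB579 | schedule = 48 h compound exposure at 30 °C after 4 h preincubation | detection = OD615 turbidity measurement | medium = restrictive CSMM-D medium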
RAM network inh – inhibitors of the yeast RAM network; inhibition, % at 50 µM; 190,000 compounds, 1.8% hits; S. cerevisiae dse1pr::URA3 reporter, 5-FOA growth OD615, 2 d; analog-sensitive cbk1-as2 kinase mutant strain; AID 868;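 active = inhibition above a set limit, 3 SD over mean compound inhibition, cut at about 8.4% in these data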;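 also: 0% = DMSO-only wells with no growth and 100% = 10 µM 1-NA-PP1 full growth; inhibition rescues growth on 5-FOA so higher OD means more RAM inhibition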
sdo1 growth – sdo1-depleted yeast growth rescue; 140,000 compounds, 0.21% hits; S. cerevisiae sdo1-depleted JHY4D growth rescue, OD600 30 h; hits give high values; pdr5 snq2 efflux-pump mutant strain; z-score at 10 µM;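 active = z-score above 3 at both the 24 hr and the 30 hr optical density reads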;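 also: z-score against mean and SD of all compound wells on the same plate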
Yeast life ext – yeast lifespan extension; 130,000 compounds, 0.68% hits; AID 775; inhibition of the nicotinamide effect, % at 10 µM; S. cerevisiae growth with nicotinamide, OD615; deaD strain in restrictive glucose medium;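 active = inhibition above a set limit, placed 3 SD over the median of all compounds, cut at about 26% in these data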;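 also: 0% = nicotinamide-treated wells and 100% = cells grown without nicotinamide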
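System: Modified budding yeast, DeaD strain | Buffer or medium: Restrictive glucose medium | Also added: 1.5 mM nicotinamide | Doses: 10 µM single point, 0.25% DMSO | Schedule: 48 h compound exposure at 30 °C, humidified | Detection: Absorbance at 615 nm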
The depositor's hits bear a star; . = no result shown.

SMILES	Yeast growth inh	RAM network inh	sdo1 growth	Yeast life ext
COC(=O)C1=C(C)N=c2s/c(=C/c3cccs3)c(=O)n2C1c1cccs1 (stereo not drawn)	-58	9.2*	-0.78	-18
CCOCCCNC(=O)c1cc(Sc2ccc(C)cc2)nc2ccccc12	-25	11*	-0.71	1
COc1ccccc1-c1nc2cc3ccccc3cc2nc1-c1ccccc1	-57	11*	-0.82	4
Cc1ccc(Nc2ncnc3sc(C)c(C)c23)cc1	-7	0	-1.1	.
Cc1ccc(S(=O)(=O)N2CC3(C)CN(S(=O)(=O)c4ccc(C)cc4)CC(C)(C2)C3O)cc1 (stereo not drawn)	-35	6	0.82	-2
COc1ccc(-c2cnn3c(N)c(S(=O)(=O)C(C)(C)C)cnc23)cc1	-2	0	-1.3	30*
COc1cc(C2CC(=O)c3cnc(N)nc3C2)cc(OC)c1OC (stereo not drawn)	-20	0	1.1	-1
CCCCn1c(NCc2ccccc2NS(=O)(=O)c2ccc(C)cc2)nc2ccccc21	-24	-2	-0.87	-13
O=C(c1ccco1)n1nc(-c2ccc(Cl)cc2)nc1NCc1ccco1	-73	9.4*	-0.74	7
CCOC(=O)C1=C(C)NC2=C(C(=O)CC(c3ccc(OC)c(OC)c3)C2)C1c1ccc(C)o1 (stereo not drawn)	17	0	-0.31	-24
Cc1cc(N2C(=O)C(=O)/C(=C(/O)c3ccc(F)cc3)C2c2cccc(Br)c2)no1 (stereo not drawn)	-11	2	0.1	1
O=C(O)CNC(=S)N(Cc1ccccc1Cl)C1CCCCC1	.	2	.	.
CCCCCSc1nc2c(c(=O)[nH]c(=O)n2C)n1C(C)C	-20	2	-1.2	-5
CC(NC(=O)CCCCCN1C(=O)c2ccccc2C1=O)c1ccc2c(c1)CCCC2 (stereo not drawn)	-103	9.1*	-1.7	-7
COc1ccc(Cc2c(N)nc(C)nc2N)cc1	.	1	.	.
O=[N+]([O-])c1cc(-n2cnnn2)ccc1N1CCC(Cc2ccccc2)CC1	-99	8.9*	-1.7	35
CCOc1ccc(NC(=O)Cn2nnc(-c3ccccc3NC(=O)c3cccs3)n2)cc1	-19	8.4*	-2.2	-3
O=C(NCCNC(=O)c1cc(OCC(F)(F)F)ccc1OCC(F)(F)F)Nc1ccccc1	-45	8.7*	-0.04	-7
Cc1cccc2cc(=O)[nH]c(C)c12	-37	0	0.55	-13
O=[N+]([O-])c1ccc(N/N=C/c2ccc[nH]2)cc1	87*	8.9*	-1.2	-6
O=C(CNC(=S)N(Cc1ccc(F)cc1)C1CCCCC1)NCCN1CCOCC1	.	0	.	.
CN(C)c1ccc(NC(=S)NCC2CCCO2)cc1 (stereo not drawn)	10	1	-0.42	-1
Cc1noc(C)c1COC(=O)c1cc(F)c(F)cc1Cl	-47	1	-1.2	-14
O=S(Cc1ccc(Br)cc1)Cc1nnc(SCc2c(F)cccc2Cl)n1-c1ccccc1 (stereo not drawn)	-20	0	-1.1	5
Cc1occc1-c1nnc(SCC(=O)Nc2ccccc2)n1Cc1ccccc1	-2	1	-1.3	-7
SMILES	Yeast growth inh	RAM network inh	sdo1 growth	Yeast life ext
O=C(NCc1ccco1)c1cc2sccc2n1Cc1ccccc1	-46	9.9*	-0.88	.
O=C(OCc1ccc2c(c1)OCO2)c1cccc(S(=O)(=O)N2CCCCC2)c1	-27	8.6*	-0.73	1
CCn1c(C(=O)NCCCc2ccccc2)cc2sccc21	-20	10*	-0.64	5
Cc1nc(CS(=O)c2ccccc2)cc(N2CCOCC2)n1 (stereo not drawn)	-5	1	-0.13	-14
COc1ccc(S(=O)(=O)n2oc(=O)cc2-c2ccccc2)cc1	21	0	-0.87	32
N#CC(C#N)=Cc1cc2ccccc2nc1N1CCCCC1	-24	1	-1.8	36*
CCN1/C(=C/c2ccc3cccc(C)c3[n+]2CC)Sc2ccccc21	96*	1	-3.1	-13
Cn1c(=O)c2c(nc(-c3ccccc3)n2C)n(Cc2ccccc2)c1=O	-7	3	-1.1	-7
O=C(Nc1scc(-c2ccc(F)cc2)c1C(=O)O)c1ccco1	-18	4	0.98	97*
Cc1[nH]n(-c2ccccc2)c(=O)c1/C=N/N1C(=O)c2ccc3c4c(ccc(c24)C1=O)CC3	79*	2	1.3	-9
Cc1ccc(C(=O)c2c(NC(=O)c3ccccc3C)sc(C)c2C)cc1	-47	10*	0.58	-25
COc1ccc(CN2C(=O)CC(C(=O)NCCc3ccc(S(N)(=O)=O)cc3)SC2=Nc2ccccc2)cc1 (stereo not drawn)	.	4	.	.
CCc1nnc(NC(=O)CSc2nnc(-c3ccccc3O)n2-c2ccc(C)cc2C)s1	-47	8.5*	-0.08	2
O=C(O)CCn1cc(/C=C/C(=O)c2ccc(Cl)cc2)c(-c2ccc(Br)cc2)n1	52*	4	0.57	-10
O=S(=O)(c1ccc(S(=O)(=O)N2CCCC3(CCCCC3)C2)cc1)N1CCCCC1	-16	0	-0.25	6
CC(C)OCCCNS(=O)(=O)c1ccc2ccccc2c1	-41	-1	-0.26	108*
Cc1ccc(C(=O)Nc2nc3ccccc3s2)s1	-21	1	-0.51	-22
CN1CCN(C(=S)Nc2cc(S(=O)(=O)N3CCOCC3)ccc2Cl)CC1	.	1	.	.
Cc1ccc(CNc2nc3ccccc3s2)s1	-38	0	-1.9	32*
COc1ccc(-c2cc(-c3ccccc3)n[nH]2)c(O)c1	.	-1	.	.
Cn1c(N)c(C(=O)COC(=O)CNS(=O)(=O)c2cccc(Cl)c2)c(=O)n(C)c1=O	-6	0	0.24	-1
CCOC(=O)C1CCCN(c2ccc(NC(=O)c3snc4c(=O)[nH]cnc34)cc2)C1 (stereo not drawn)	-41	4	-0.24	-1
C(=N\n1c2ccccc2c2ccccc21)/c1ccccc1	-15	8	-0.21	1
Cc1ccc(NCC(=O)N/N=C/c2cccc(Oc3ccccc3)c2)cc1	-26	10*	-0.91	-6
Nn1c(SCC(=O)Nc2ccccc2F)nc2ccccc2c1=O	-65	1	-1.4	-12
SMILES	Yeast growth inh	RAM network inh	sdo1 growth	Yeast life ext
CC(C)/C=C1\CC/C(=C\c2cccnc2)C1=O	.	1	.	.
Cc1ncc(CSc2nc3ccccc3[nH]2)c(N)n1	3	3	0.03	-13
Oc1ccccc1/C=N/n1c2ccccc2c2ccccc21	-14	9.7*	-0.48	-19
CC(NC(=O)CCCCCCN1C(=O)c2ccccc2C1=O)c1ccc2c(c1)CCCC2 (stereo not drawn)	-47	11*	-1.3	7
O=C(c1ccccc1)c1nn(-c2ccc(Cl)cc2)c(=O)cc1C(F)(F)F	-14	5	-1.2	32*
COc1ccccc1CNc1nc(S(=O)(=O)c2ccccc2)c(Cl)s1	-59	9.8*	-0.28	-3
Cc1ccccc1N1C(=O)c2ccccc2N2C(=O)c3ccccc3C12 (stereo not drawn)	-23	1	-0.8	-1
CCC(C)c1ccc(NC(=O)COc2c(F)c(F)c(C(F)(F)F)c(F)c2F)cc1 (stereo not drawn)	-32	10*	-0.61	8
CCOC(=O)c1cc(-c2ccc3c(c2)OCCO3)nc2c1c(C)nn2CCC#N	-41	9.0*	-1.4	-32
O=C(ONC1=NCCCCC1)c1c(F)cccc1F	14	-1	-2.6	-6
N/C(Cc1ccc(Cl)cc1Cl)=N\OC(=O)Cc1cccs1	-57	3	-1.6	0
